This is an account of results in ChEMBL document CHEMBL1148843, “High-throughput screening affords novel and selective trypanothione reductase inhibitors with anti-trypanosomal activity” (Bioorg Med Chem Lett, 2007).

For one assay, the target named is Trypanothione reductase (Trypanosoma brucei brucei, UniProt P39051). Nature of the assay: Inhibition of TR by DTNB-coupled assay. In a few lines: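 Trypanothione reductase in 40 mM potassium HEPES pH 7.4, 1 mM EDTA with 4.22 µM trypanothione disulfide, 70.3 µM DTNB, 2.81 mU/mL TR. Compounds added from DMSO stocks, tested over 1.91 ng/mL to 31.2 µg/mL. NADPH added to start the reaction, 135 µM in the added solution. Plates incubated 60 min at 30°C, absorbance read at 405 nm. IC50 values determined.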

In assay [1] the target is T1, Glutathione reductase, mitochondrial (Homo sapiens, UniProt P00390).
T1 sequence (P00390 whole entry): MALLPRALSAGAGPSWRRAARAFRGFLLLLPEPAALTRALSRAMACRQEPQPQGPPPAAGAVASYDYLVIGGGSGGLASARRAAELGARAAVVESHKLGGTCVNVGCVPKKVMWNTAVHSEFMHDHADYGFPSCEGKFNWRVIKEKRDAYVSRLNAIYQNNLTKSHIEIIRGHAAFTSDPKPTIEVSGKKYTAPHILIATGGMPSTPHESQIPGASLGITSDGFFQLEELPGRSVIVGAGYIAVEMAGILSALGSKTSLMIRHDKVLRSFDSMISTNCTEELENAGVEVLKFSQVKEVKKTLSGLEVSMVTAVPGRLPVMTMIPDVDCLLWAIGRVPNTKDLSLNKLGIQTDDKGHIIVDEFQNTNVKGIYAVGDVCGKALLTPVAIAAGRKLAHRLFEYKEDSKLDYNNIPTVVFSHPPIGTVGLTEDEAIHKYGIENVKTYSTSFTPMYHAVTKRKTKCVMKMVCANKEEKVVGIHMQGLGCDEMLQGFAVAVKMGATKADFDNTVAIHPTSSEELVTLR
The experiment in a line: Inhibition of human GR.

Another assay deals with Trypanosoma brucei. The experiment in a line: Antiproliferative activity against Trypanosoma brucei. The format is functional, organism-based. An outline of the steps: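 Bloodstream T. b. brucei S427 seeded at 10^3 cells/ml in HMI9 medium, 0.5% DMSO, inhibitor 50 to 0.2 μM serially diluted from 10 mM DMSO stocks. Incubated 72 h, 37 °C, 5% CO2, humidified. Then 45 μM resazurin added, further 4 h, resorufin fluorescence read (ex 528, em 590 nm). Triplicates, three separate occasions; weighted means ± SEM.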

A short description of assay [2]: Selectivity for TR over human GR.

Structures are written as SMILES.

Sequence of Trypanothione reductase (P39051 whole entry): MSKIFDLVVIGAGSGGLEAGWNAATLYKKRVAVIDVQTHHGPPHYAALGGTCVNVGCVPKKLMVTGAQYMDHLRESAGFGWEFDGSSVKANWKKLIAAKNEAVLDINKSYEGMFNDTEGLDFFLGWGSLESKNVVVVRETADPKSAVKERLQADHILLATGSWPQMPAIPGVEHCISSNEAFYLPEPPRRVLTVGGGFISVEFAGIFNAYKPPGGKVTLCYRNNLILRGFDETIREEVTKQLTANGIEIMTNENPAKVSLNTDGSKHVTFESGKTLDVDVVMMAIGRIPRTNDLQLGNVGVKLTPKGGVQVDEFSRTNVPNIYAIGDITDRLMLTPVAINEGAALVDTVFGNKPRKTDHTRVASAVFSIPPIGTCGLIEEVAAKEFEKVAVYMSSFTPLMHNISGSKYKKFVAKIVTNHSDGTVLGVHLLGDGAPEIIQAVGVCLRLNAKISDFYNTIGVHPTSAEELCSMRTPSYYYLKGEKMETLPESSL

Broadly, the IC50 is the concentration that inhibits the measured activity by half. Read a high IC50 as a need for much substance. For orientation: EC50 means the concentration needed to bring the measured effect to its halfway point. A high value points to lower potency in that assay. Turning to `O=C(CCNc1cccc(F)c1)c1cccc([N+](=O)[O-])c1`, the concentration for half-maximal inhibition (IC50) against Trypanothione reductase was 3.3 µM; in assay [1], more than 173 µM. Further, in the assay with Trypanosoma brucei, the EC50 is 0.82 µM.
For the compound `CCCCOC(=O)c1ccc(NCCC(=O)c2cccc([N+](=O)[O-])c2)cc1`, the values for the IC50 (against Trypanothione reductase; in assay [1]) were 2.4 µM and more than 135 µM, respectively. Further, the response in the assay with Trypanosoma brucei was half-maximal at 0.96 µM (EC50).
Regarding `CN(C)CCC(=O)c1ccc(S(C)(=O)=O)cc1`, the IC50 stood at 2.9 µM against Trypanothione reductase and 20.4 µM in assay [1]. Besides, in assay [2], the Ratio IC50 is 7. Further, the EC50 in the assay with Trypanosoma brucei is 0.55 µM.
`CC(C)(C)c1cc(CNCCO)cc(C(C)(C)C)c1O`: the concentration for half-maximal inhibition (IC50) against Trypanothione reductase was 2 µM; in assay [1], 24.9 µM. Besides, the Ratio IC50 in assay [2] is 13. Also, the response with Trypanosoma brucei was half-maximal at 3.01 µM (EC50).
In the same order, the values of `CN(C)CCC(=O)c1ccc(Cl)c(Cl)c1` are 3.3 µM, 64.8 µM, 20 and 1 µM.
Regarding `CC(C)c1cc(CN(C)C)cc(C(C)C)c1O`, the results for the IC50 (on Trypanothione reductase; in assay [1]) were 11.8 µM and 79.3 µM, respectively. Besides, the Ratio IC50 in assay [2] came out at 6.7. The compound also returned an EC50 in the assay on Trypanosoma brucei of more than 50 µM.
In turn, `N=C(N)c1ccc(OCCCCCOc2ccc(C(=N)N)cc2)cc1` [PENTAMIDINE] returned an IC50 in the assay with Trypanosoma brucei of 0.0046 µM.
`CN(C)CCC(=O)c1cccc([N+](=O)[O-])c1`: the IC50 against Trypanothione reductase came out at 0.34 µM; in assay [1], 20.3 µM. The Ratio IC50 in assay [2] is 59. Moreover, the EC50 in the assay on Trypanosoma brucei was 0.68 µM.
As to `CC(C)(C)c1cc(CN2CCCCCC2)cc(C(C)(C)C)c1O`, the IC50 is 38.8 µM against Trypanothione reductase and more than 155 µM in assay [1]. Moreover, the concentration for a half-maximal effect (EC50) with Trypanosoma brucei was 3.3 µM.
Take `CCc1ccc(NCCC(=O)c2ccc(Cl)c(Cl)c2)cc1`: the IC50 at Trypanothione reductase is 107 µM; in assay [1], more than 157 µM. This compound also had an EC50 with Trypanosoma brucei of 1.65 µM.
With `CS(=O)(=O)c1ccc(C(=O)CCN2CCCCC2)cc1`, the IC50 stood at 7.8 µM against Trypanothione reductase and 105 µM in assay [1]. Also, the Ratio IC50 in assay [2] turned out to be 13. The compound further had an EC50 with Trypanosoma brucei of 0.95 µM.
For `O=C(CCNc1ccccc1)c1cccc([N+](=O)[O-])c1` the same measures were 1.7 µM, 58 µM, 35 and 1.01 µM.
For `Cc1cccc(NCCC(=O)c2cccc([N+](=O)[O-])c2)c1C` the same measures were 1.5 µM, 86.3 µM, 58 and 0.15 µM.
As to `O=C(CCN1CCOCC1)c1ccc(Cl)cc1`, the IC50 against Trypanothione reductase was 148 µM; in assay [1], more than 212 µM. The compound further displayed an EC50 with Trypanosoma brucei of 0.98 µM.
